Data taken from the RNAGym collection of RNA variant scans (doi:10.1002/anie.201605470).

B1: Osa-1-4 twister ribozyme (parent)
chain: CCGCCUAACACUGCCAAUGCCGGUCCCAAGCCCGGAUAAAAGUGGAGGGGGCGG

Variants of: B1
Test: self-cleavage, relative activity (ratio to wild type); higher = more cleavage; co-transcriptional
Summary of the method: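 The 48 positions downstream of the cleavage site in a 54-nucleotide Oryza sativa twister ribozyme template were synthesised at 97 % wild-type base and 1 % of each other base. The template was transcribed in vitro at 37 °C for 2 h, with self-cleavage allowed during transcription. Reads with or without upstream sequence after deep sequencing marked cleavage status, and relative activity is fraction cleaved normalised to wild type.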

| Variant | self-cleavage |
| --- | --- |
| A39U G30U | 0.05 |
| A39C C21U | 0.97 |
| A39C C21G | 0.08 |
| A39C C21A | 0.22 |
| A39G C31A | 0.03 |
| A39G C31G | 0.1 |
| A39G C31U | 0.56 |
| A39C G42U | 0.05 |
| A39C G42A | 0.1 |
| A39C G42C | 0.09 |
| A39U C21U | 0.99 |
| A39U C21A | 0.38 |
| A39U C21G | 0.07 |
| A39G A7C | 0.04 |
| A39G A7U | 0.08 |
| A39G A7G | 0.31 |
| A39C C32U | 0.08 |
| A39C C32G | 0.1 |
| A39C C32A | 0.08 |
| A39G G30U | 0.04 |
| A39G G30A | 0.05 |
| A39G G30C | 0.05 |
| A39C A46C | 0.04 |
| A39C A46G | 0.05 |

| Variant | self-cleavage |
| --- | --- |
| A39C A46U | 0.07 |
| A39U C31A | 0.03 |
| A39U C31G | 0.08 |
| A39U C31U | 0.67 |
| A39G G13C | 0.03 |
| A39G G13A | 0.07 |
| A39G G13U | 0.03 |
| A39G C25G | 0.07 |
| A39G C25A | 0.07 |
| A39G C25U | 0.53 |
| A39C C52G | 0.96 |
| A39C C52U | 1.06 |
| A39C C52A | 1 |
| A39U G34C | 0.25 |
| A39U G34U | 0.53 |
| A39U G34A | 0.68 |
| A39U G35C | 0.19 |
| A39U G35U | 0.87 |
| A39U G35A | 0.83 |
| A39C A40U | 0.85 |
| A39C A40C | 0.1 |
| A39C A40G | 0.59 |
| A39C C31A | 0.04 |
| A39C C31G | 0.08 |

| Variant | self-cleavage |
| --- | --- |
| A39C C31U | 0.53 |
| A39U G42C | 0.11 |
| A39U G42A | 0.17 |
| A39U G42U | 0.07 |
| A39G U37G | 1.01 |
| A39G U37A | 1.01 |
| A39G U37C | 1 |
| A39G A40G | 0.36 |
| A39G A40U | 0.16 |
| A39G A40C | 0.05 |
| A39C G13U | 0.03 |
| A39C G13A | 0.06 |
| A39C G13C | 0.02 |
| A39U C27A | 0.12 |
| A39U C27U | 0.12 |
| A39U C27G | 0.09 |
| A39G G53C | 0.08 |
| A39G G53U | 0.2 |
| A39G G53A | 0.55 |
| A39G G47U | 0.13 |
| A39G G47C | 0.09 |
| A39G G47A | 0.13 |
| A39C G51C | 0.05 |
| A39C G51A | 0.53 |

| Variant | self-cleavage |
| --- | --- |
| A39C G51U | 0.21 |
| A39G | 1 |
| A39U | 1 |
| A39G A46C | 0.05 |
| A39G A46U | 0.09 |
| A39G A46G | 0.06 |
| A39C G53A | 0.37 |
| A39C G53U | 0.12 |
| A39C G53C | 0.06 |
| A39C U43A | 0.33 |
| A39C U43G | 0.16 |
| A39C U43C | 0.16 |
| A39G G48C | 0.08 |
| A39G G48A | 0.1 |
| A39G G48U | 0.07 |
| A39G C14U | 0.11 |
| A39G C14G | 0.12 |
| A39G C14A | 0.08 |
| A39G U18C | 0.96 |
| A39G U18G | 0.87 |
| A39G U18A | 1 |
| A39C G48U | 0.05 |
| A39C G48C | 0.05 |
| A39C G48A | 0.06 |

| Variant | self-cleavage |
| --- | --- |
| A39G G35U | 0.87 |
| A39G G35C | 0.22 |
| A39G G35A | 0.78 |
| A39C G49C | 0.06 |
| A39C G49A | 0.07 |
| A39C G49U | 0.06 |
| A39C C26G | 0.07 |
| A39C C26U | 0.35 |
| A39C C26A | 0.04 |
| A39G C33A | 0.08 |
| A39G C33G | 0.07 |
| A39G C33U | 0.63 |
| A39U G48A | 0.08 |
| A39U G48C | 0.05 |
| A39U G48U | 0.06 |
| A39G A41U | 0.95 |
| A39G A41C | 0.6 |
| A39G A41G | 0.46 |
| A39G C15A | 0.41 |
| A39G C15U | 0.21 |
| A39G C15G | 0.31 |
| A39G A8U | 0.17 |
| A39G A8G | 0.35 |
| A39G A8C | 0.08 |

| Variant | self-cleavage |
| --- | --- |
| A39C G54A | 0.62 |
| A39C G54C | 0.6 |
| A39C G54U | 0.65 |
| A39U G49C | 0.06 |
| A39U G49A | 0.11 |
| A39U G49U | 0.08 |
| A39U G44U | 0.9 |
| A39U G44A | 0.77 |
| A39U G44C | 0.91 |
| A39U G50A | 0.63 |
| A39C G19U | 0.11 |
| A39C G19C | 0.06 |
| A39C G19A | 0.28 |
| A39U G13U | 0.02 |
| A39U G13C | 0.03 |
| A39U G13A | 0.05 |
| A39U C14G | 0.12 |
| A39U C14A | 0.09 |
| A39U C14U | 0.17 |
| A39C U12G | 0.11 |
| A39C U12C | 0.11 |
| A39C U12A | 0.44 |
| A39C A8C | 0.09 |
| A39C A8G | 0.23 |

| Variant | self-cleavage |
| --- | --- |
| A39C A8U | 0.1 |
| A39G C21G | 0.08 |
| A39G C21A | 0.55 |
| A39G C21U | 1.01 |
| A39C C11A | 0.26 |
| A39C C11U | 0.74 |
| A39C C11G | 0.21 |
| A39G C52A | 0.97 |
| A39G C52G | 0.98 |
| A39G C52U | 1.04 |
| A39C U18C | 0.96 |
| A39C U18G | 0.83 |
| A39C U18A | 0.93 |
| A39C G50U | 1 |
| A39C G50A | 0.64 |
| A39C G50C | 0.67 |
| A39U A40G | 0.65 |
| A39U A40C | 0.12 |
| A39U A40U | 0.64 |
| A39C A7U | 0.06 |
| A39U A46C | 0.05 |
| A39U A46U | 0.07 |
| A39U A46G | 0.04 |
